Assay outcomes as filed in PubChem BioAssay.
KCNK3 inh: human KCNK3 channel inhibitors, primary screen, CHO cells, FluxOR thallium flux, B-score; Potassium channel subfamily K member 3 (Homo sapiens), O14649; FluxOR fluorescence; hits give low values; B-score at 10 µM; hit rate 0.84% among 340,000; AID 602410, 2012;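 active = B-score under library mean minus 4 SD, starting fluorescence ratio at most library mean plus 5 SD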;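 note: more negative B-score means stronger inhibition of thallium flux through KCNK3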
KCNQ1 inh: inhibitors of human KCNQ1 channel, primary screen, cell-based, thallium flux, high-throughput; Potassium voltage-gated channel subfamily KQT member 1 (Homo sapiens), P51787; CHO-K1 KCNQ1, FluxOR thallium flux fluorescence; hits give high values; hit rate 1.3% among 310,000; B-score at 10 µM;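 active = compounds whose thallium flux B-score, printed positive for inhibition, exceeds three library SD while starting fluorescence stays within three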;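 note: channel opened by potassium depolarization with thallium stimulus after 20 min compound exposure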
KCC2 mod: KCC2 cotransporter modulators, thallium flux, primary screen, cell-based, HEK293 KCC2, FluoZin-2 fluorescence, MLSMR; KCC2 cells, thallium flux FluoZin-2 fluorescence; B-score of Tl+ flux slope (higher = more flux/activation; lower = inhibition) at 10 µM; hit rate 2.2% among 190,000;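 active = thallium flux slope and its plate-corrected score both differing from the plate sample mean at a set confidence after two filtering rounds, in either direction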;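 note: slope of fluorescence scaled to starting intensity during 10 to 20 s after thallium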
Target sequence (Q9H2X9 whole entry, looked up): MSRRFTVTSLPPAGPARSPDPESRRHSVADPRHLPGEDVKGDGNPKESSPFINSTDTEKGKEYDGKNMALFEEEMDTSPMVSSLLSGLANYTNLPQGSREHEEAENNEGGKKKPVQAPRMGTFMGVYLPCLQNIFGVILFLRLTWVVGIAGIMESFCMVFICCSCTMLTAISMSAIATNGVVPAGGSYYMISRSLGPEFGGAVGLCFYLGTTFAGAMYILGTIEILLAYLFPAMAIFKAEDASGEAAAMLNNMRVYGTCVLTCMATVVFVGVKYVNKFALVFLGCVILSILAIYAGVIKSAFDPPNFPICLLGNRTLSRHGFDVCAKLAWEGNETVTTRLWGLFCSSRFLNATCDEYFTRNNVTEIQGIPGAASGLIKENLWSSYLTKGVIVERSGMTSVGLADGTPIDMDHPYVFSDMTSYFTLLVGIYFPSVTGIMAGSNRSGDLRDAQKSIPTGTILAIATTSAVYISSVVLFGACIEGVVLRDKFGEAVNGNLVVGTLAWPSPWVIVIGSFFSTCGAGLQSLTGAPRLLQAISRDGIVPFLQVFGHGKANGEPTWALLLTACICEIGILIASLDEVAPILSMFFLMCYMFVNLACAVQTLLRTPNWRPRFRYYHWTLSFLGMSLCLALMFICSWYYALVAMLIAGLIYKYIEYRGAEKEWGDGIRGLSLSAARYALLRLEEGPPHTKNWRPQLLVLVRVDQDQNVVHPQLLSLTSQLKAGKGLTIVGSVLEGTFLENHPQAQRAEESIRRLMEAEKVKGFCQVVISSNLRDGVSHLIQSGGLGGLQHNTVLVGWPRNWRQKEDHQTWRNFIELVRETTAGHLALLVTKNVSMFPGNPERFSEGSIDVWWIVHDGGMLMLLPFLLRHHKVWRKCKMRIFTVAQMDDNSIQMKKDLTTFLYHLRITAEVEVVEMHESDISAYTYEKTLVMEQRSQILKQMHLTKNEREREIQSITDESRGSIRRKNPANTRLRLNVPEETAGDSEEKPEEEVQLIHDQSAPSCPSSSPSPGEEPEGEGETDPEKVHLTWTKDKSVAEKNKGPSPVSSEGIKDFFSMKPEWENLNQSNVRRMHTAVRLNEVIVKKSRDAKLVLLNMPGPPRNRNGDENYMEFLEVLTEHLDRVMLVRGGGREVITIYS
KCNK9 inh: KCNK9 potassium channel inhibitors, primary screen, HEK293 cells, thallium flux; Potassium channel subfamily K member 9 (Homo sapiens), Q9NPC2; FluxOR thallium flux fluorescence; hits give low values; B-score at 10 µM; hit rate 1.2% among 310,000;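 active = ratio B-score over 3 SD below the library mean, with starting fluorescence within 5 SD of its mean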;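 note: negative B-score means less thallium flux so channel inhibition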
KCNQ1 pot: potentiators or activators of KCNQ1 channel, primary screen, cell-based, thallium flux, high-throughput; hit rate 0.35% among 310,000; B-score at 10 µM; CHO-K1 KCNQ1, thallium flux FluxOR fluorescence; hits give high values; Potassium voltage-gated channel subfamily KQT member 1 (Homo sapiens), P51787;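 active = fluorescence ratio B-score, a plate-corrected score, at least three library SD, with initial intensity B-score within 5 SD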
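Assay system: CHO-K1 cells stably expressing KCNQ1; Medium: assay buffer with matched DMSO; Also added: K+/Tl+ depolarizing stimulus; Dosing: single dose; Timing: dye 90 min, compound 20 min, room temperature; Measured by: kinetic FluxOR thallium fluorescence, 10-s 1-Hz baseline, 110-s post-stimulus read; Read-out: peak-minus-minimum fluorescence over initial fluorescence, negative-control normalized, B-scored.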
hERG protect: hERG rescue from dofetilide block, primary screen, cell-based, CHO-hERG, FluxOR thallium flux, dofetilide IC70; dofetilide IC70 present; hit rate 0.51% among 310,000; Voltage-gated inwardly rectifying potassium channel KCNH2 (Homo sapiens), Q12809; activation (rescue from dofetilide block), less the hit threshold, % at 10 µM; AID 1511, 2009;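 active = activation above the mean of controls blocked by dofetilide plus 5 SD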;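 note: thallium influx through hERG after potassium depolarization seen as dye fluorescence rise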
KCNQ1 inh valid: KCNQ1 potassium channel inhibitors, confirmation, cell-based, Tl flux, duplicate; inhibition, % at 10 µM; KCNQ1 cell line, FluxOR thallium flux fluorescence; shares compounds with KCNQ1 inh; hit rate 93% among 1,600;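 active = primary screen active, with duplicate mean exceeding buffer control mean plus 3 SD of buffer wells, cut at about 28% in these data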;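 note: 0% = buffer control ratio and 100% = XE991 inhibitor control ratio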
CHO Tl flux: thallium flux effects in parental CHO cells, counter-screen for KCNQ1 inhibitor project, cell-based, Tl flux | hit rate 21% among 1,600 | shares compounds with KCNQ1 inh | AID 588366, 2011 | fluorescence ratio (Tl flux) at 10 µM | parental CHO-K1, FluxOR thallium flux fluorescence ratio; hits give low values; zero means no signal rise above baseline;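 active = mean of duplicate thallium-flux fluorescence ratios in parental host cells more than 5 SD below the buffer control mean, cut at about 0.38 in these data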;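 note: ratio is peak minus minimum fluorescence divided by baseline fluorescence; actives read low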
KCNQ1 ephys val: KCNQ1 channel inhibitors, confirmation, orthogonal assay, cell-based, automated electrophysiology | shares compounds with KCNQ1 inh | AID 624120, 2012 | hit rate 20% among 490 | KCNQ1-CHO cells, automated patch clamp current | calls only at 10 µM;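 active = KCNQ1 current drop exceeding 3 SD of negative control wells, seen in both duplicate runs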;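 note: steady state current during a 2 s step from -80 to +40 mV; negative values mean current inhibition and positive values mean potentiation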
KCNQ2 inh: KCNQ2 channel inhibition, selectivity assay for KCNQ1 inhibitor project, cell-based; shares compounds with KCNQ1 inh; KCNQ2 cells, FluxOR thallium flux fluorescence; inhibition, % at 10 µM; hit rate 71% among 1,600; AID 651746, 2012;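 active = mean percent inhibition of the KCNQ2 thallium signal more than 5 SD above the buffer-only control wells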;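 note: KCNQ2 expressed in CHO cells; 0% = buffer control wells and 100% = XE-991 inhibitor control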
KCNQ1-KCNE1 inh: KCNQ1/KCNE1 channel inhibition, selectivity assay for KCNQ1 inhibitor project, CHO-K1 cells, thallium flux, FluxOR; inhibition, % at 10 µM; hit rate 77% among 1,600; shares compounds with KCNQ1 inh; AID 652147, 2013; FluxOR thallium flux fluorescence;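 active = mean percent inhibition of duplicate wells above the buffer-only control mean plus 3 SD of those controls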;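 note: 0% = buffer only wells and 100% = XE-991 inhibitor control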
Active calls of the source: *; i = inactive; . = no result given; + = active, no number. In the library only some 4.1% were active in any assay of this set; here they are far more common.

SMILES	KCNK3 inh	KCNQ1 inh	KCC2 mod	KCNK9 inh	KCNQ1 pot	hERG protect	KCNQ1 inh valid	CHO Tl flux	KCNQ2 inh	KCNQ1-KCNE1 inh	others
O=C1C=C(NC(=O)Nc2ccc(Cl)c(Cl)c2)CCC1	i	13*	.	i	i	-18	39*	0.51	i	i
O=C(Nc1cccc(S(=O)(=O)N2CCCCC2)c1)c1ccc(N2CCCC2=O)cc1	i	.	.	.	.	.	.	.	.	.
COc1ccc(NC(=O)Cn2c(=O)n(CC(=O)NCc3ccco3)c(=O)c3ccccc32)cc1OC	i	i	.	i	i	-9	.	.	.	.
Cc1ccc(O)c(CNc2ccccn2)c1	i	i	-0.04	i	i	-2	.	.	.	.
Cc1ccc(OCCCCn2cnc3ccccc32)c(C)c1	i	9*	.	i	i	-11	116*	0.51	74%*	82%*	KCNQ1 ephys val=i
CN1CCN(C2=Cc3ccc(Cl)cc3Sc3ccc(F)cc32)CC1	i	6*	0.15	i	i	-18	173*	0.42	116%*	188%*	KCNQ1 ephys val=i
O=c1c2c(nc3n1CCCCC3)-c1ccccc1CC21CCCCC1	i	7*	0.91	i	i	-6	104*	0.48	106%*	88%*	KCNQ1 ephys val=i
CCC(C)(C)NC(=O)C(c1ccc(OC)cc1)N(C(=O)CCC(=O)Nc1cc(C)on1)c1cccc(F)c1 (stereo not given)	i	i	.	i	i	-4	.	.	.	.
CCOc1ccc(-c2cc(C(=O)NCCCn3ccnc3)c3ccccc3n2)cc1	i	6*	0.48	i	i	-10	26*	0.43	86%*	43%*
Nc1ccc(C2(c3ccc(N)cc3)OC(=O)c3ccccc32)cc1	i	i	.	i	i	-4	.	.	.	.
Cc1ccc(S(=O)(=O)Nc2c(Cl)c(Cl)c(O)c3ccccc23)cc1	.	i	.	i	i	-4	.	.	.	.
CN(CCC1CCCCO1)C(=O)c1cc(COc2ccc(F)cc2F)on1 (stereo not given)	i	i	.	i	i	-11	.	.	.	.
CCC[C@@H]1CCCO[C@@](C(=O)NCc2ccc(S(C)(=O)=O)cc2)(C(F)(F)F)C1	i	i	.	i	i	-3	.	.	.	.
Clc1ccc(Cl)c2sc(N3CCOCC3)nc12	i	8*	.	i	i	0	26*	0.47	i	i
Cc1cc(SCC(=O)N2CCCC2=O)nc2ccccc12	i	.	.	.	.	.	.	.	.	.
O=C(NCc1ccc(F)cc1)c1noc2c1CCCC2	i	i	.	i	i	-5	.	.	.	.
O=C1CSC(c2cn(-c3ccccc3)nc2-c2ccccc2)N1Cc1ccco1 (stereo not given)	i	10*	0.14	i	i	-12	134*	0.42	108%*	189%*	KCNQ1 ephys val=i
Cc1nc(SCC(=O)NCC(F)(F)F)c2c(-c3cccs3)csc2n1	i	i	1.1	i	i	-10	.	.	.	.
COC(=O)c1c(/N=C/NOCc2ccc(Cl)cc2)sc2c1CCN(c1ncc(C(F)(F)F)cc1Cl)C2	i	i	.	i	i	-8	.	.	.	.
Cc1sc(NC(=O)c2ccco2)c(C(c2cccnc2)N2CCN(CCO)CC2)c1C (stereo not given)	i	i	-0.38	i	i	-4	.	.	.	.
COc1cc(C=O)ccc1OCCOc1ccccc1[N+](=O)[O-]	i	i	-1.2	i	i	-11	.	.	.	.
ClCc1nc2ccccc2n1Cc1ccccc1	i	7*	.	i	i	-15	0	0.45	84%*	i
Cc1ccc(C(=O)Nc2nnc(-c3ccco3)o2)cc1	i	i	3.9	i	i	-6	.	.	.	.
CCn1c(C)c(C)c2cc(C(=O)N3CCc4ccccc4C3)ccc21	i	7*	.	i	i	-8	114*	0.38	113%*	62%*	KCNQ1 ephys val=i
COC(=O)c1ccc(NC(=O)c2ccc(NC(=O)c3ccco3)cc2)cc1	i	6*	.	i	i	-4	0	0.51	i	55%*
SMILES	KCNK3 inh	KCNQ1 inh	KCC2 mod	KCNK9 inh	KCNQ1 pot	hERG protect	KCNQ1 inh valid	CHO Tl flux	KCNQ2 inh	KCNQ1-KCNE1 inh	others
CSc1cccc(NC(=O)Nc2ccc(Cl)cc2)c1	i	17*	0.32	i	i	-17	68*	0.39	61%*	44%*
CN(C)c1ccc(N=Nc2ccccc2C(=O)OCC(=O)N(C)c2ccccc2)cc1	i	8*	-0.049	i	i	-7	99*	0.42	93%*	121%*	KCNQ1 ephys val=i
CCOC(=O)Cc1csc(NC(=O)C2C3C=CC(C3)C2C(=O)O)n1 (stereo not given)	i	i	1.3	i	i	-5	.	.	.	.
O=C(NCCCCc1ccccc1)Nc1cccc(F)c1	i	6*	.	i	i	-15	61*	0.52	i	36%*
O=C(Nc1ccc(OC(F)F)c(Cl)c1)Nc1ccc2c(c1)OCO2	i	7*	0.67	i	i	-3	84*	0.45	i	i
S=C(NCc1cccs1)Nc1cc(Cl)cc(Cl)c1	i	6*	.	i	i	-10	34*	0.54	78%*	i
Cc1ccc2[nH]c3c(NCc4ccco4)ncnc3c2c1	i	9*	-1.2	i	i	-20	102*	0.45	70%*	39%*	KCNQ1 ephys val=i
O=C1CCCCC1CCc1ccncc1 (stereo not given)	i	.	.	.	.	.	.	.	.	.
CN=C1S/C(=C\c2ccc(N3CCOCC3)cc2C)C(=O)N1C	i	i	0.069	i	i	-6	.	.	.	.
Cc1cccc(NC(=O)/C(C#N)=C\c2cccnc2)c1	i	i	.	i	i	-8	.	.	.	.
